According to ChEMBL document CHEMBL1149171, “Development of orally bioavailable bicyclic pyrazolones as inhibitors of tumor necrosis factor-alpha production” (J Med Chem, 2004):
In brackets after ≈: the same amount, converted by molar mass.

How the values were obtained:
[1] = Oral bioavailability in rat; assay type: ADME, organism-based; conditions: in vivo
[2] = Solubility was determined; assay type: ADME, Rattus norvegicus
Summary of the method: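 Shake-flask method in 50 mM phosphate buffer, pH 7.4, ionic strength 0.15 M, with 24 h equilibration. Supernatant was centrifuged and filtered, diluted with acetonitrile, and quantified by UV-vis against calibration standards in 1:1 acetonitrile/buffer.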

[3] = Metabolism was measured as percent loss at 4 hr in rat hepatocytes; assay type: ADME, Hepatocyte; conditions: read-out: Metabolism
Summary of the method: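 Plated Sprague-Dawley rat hepatocytes on matrigel at 37 °C, 0.25 µM compound, in triplicate. Samples taken at 0, 2 and 4 h and pooled across compounds after incubation, with internal standard added. Analysis by reverse-phase HPLC/MS/MS. Analyte/internal-standard area ratio at 4 h divided by the 0 h ratio gives percent loss.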

[4] = target: Glycogen synthase kinase-3 beta (Homo sapiens) (UniProt P49841); test: Inhibition of Glycogen synthase kinase-3 beta at 1 uM; parameters: scale not given: the % may be the effect or the level left
Chain of Glycogen synthase kinase-3 beta (Homo sapiens) (P49841 whole entry, looked up): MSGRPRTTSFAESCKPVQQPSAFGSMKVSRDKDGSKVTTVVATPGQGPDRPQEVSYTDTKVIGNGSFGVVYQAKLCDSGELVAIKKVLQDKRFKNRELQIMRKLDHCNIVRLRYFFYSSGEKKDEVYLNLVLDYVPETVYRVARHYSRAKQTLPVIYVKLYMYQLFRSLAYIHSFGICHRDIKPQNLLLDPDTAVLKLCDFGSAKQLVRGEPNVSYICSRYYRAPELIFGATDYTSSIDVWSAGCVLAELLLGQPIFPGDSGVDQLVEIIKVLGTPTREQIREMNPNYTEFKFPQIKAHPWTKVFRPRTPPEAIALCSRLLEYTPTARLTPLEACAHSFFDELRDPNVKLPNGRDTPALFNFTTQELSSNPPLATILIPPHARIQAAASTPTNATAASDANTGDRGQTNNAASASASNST
Summary of the method: (§1)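 Kinase selectivity panel. Each kinase tested with compound at 1 µM and ATP at its K_m, in triplicate. Activity is given as a percentage of control incubations; SD typically 10%.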

[5] = target: RAC-alpha serine/threonine-protein kinase (Homo sapiens) (UniProt P31749); test: Inhibition of Protein kinase B alpha (Akt) at 1 uM; parameters: scale not given: the % may be the effect or the level left; summary of the method: as §1
Chain of RAC-alpha serine/threonine-protein kinase (Homo sapiens) (P31749 whole entry): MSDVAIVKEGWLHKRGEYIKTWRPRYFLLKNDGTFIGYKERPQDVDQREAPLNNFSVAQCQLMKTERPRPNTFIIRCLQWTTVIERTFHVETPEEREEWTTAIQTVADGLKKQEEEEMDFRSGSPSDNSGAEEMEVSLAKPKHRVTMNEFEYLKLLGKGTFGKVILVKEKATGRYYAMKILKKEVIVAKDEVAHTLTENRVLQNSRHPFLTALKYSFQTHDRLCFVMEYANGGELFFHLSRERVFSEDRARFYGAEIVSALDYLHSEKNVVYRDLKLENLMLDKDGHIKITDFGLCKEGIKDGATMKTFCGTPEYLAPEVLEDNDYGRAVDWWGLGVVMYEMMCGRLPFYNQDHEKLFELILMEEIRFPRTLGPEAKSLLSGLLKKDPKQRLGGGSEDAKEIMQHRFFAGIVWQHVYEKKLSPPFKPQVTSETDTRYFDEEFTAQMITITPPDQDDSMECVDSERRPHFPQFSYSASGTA

[6] = target: Mitogen-activated protein kinase 8 (Homo sapiens) (UniProt P45983); test: Inhibition of c-Jun N-terminal kinase 1-alpha 1 at 1 uM; parameters: scale not given: the % may be the effect or the level left; summary of the method: as §1
Chain of Mitogen-activated protein kinase 8 (Homo sapiens) (P45983 whole entry): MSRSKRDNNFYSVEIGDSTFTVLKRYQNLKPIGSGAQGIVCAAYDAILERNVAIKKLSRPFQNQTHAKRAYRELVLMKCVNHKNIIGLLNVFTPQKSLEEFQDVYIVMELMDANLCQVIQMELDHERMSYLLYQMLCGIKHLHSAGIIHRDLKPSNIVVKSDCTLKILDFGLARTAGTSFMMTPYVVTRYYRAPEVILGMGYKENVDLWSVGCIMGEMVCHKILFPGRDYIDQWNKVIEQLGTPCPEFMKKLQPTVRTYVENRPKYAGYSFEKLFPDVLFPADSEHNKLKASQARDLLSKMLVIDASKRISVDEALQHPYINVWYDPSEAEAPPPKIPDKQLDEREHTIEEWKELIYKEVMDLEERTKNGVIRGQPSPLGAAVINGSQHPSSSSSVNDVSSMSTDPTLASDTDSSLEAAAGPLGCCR

[7] = target: Cyclin-dependent kinase 2/cyclin A (Homo sapiens) (UniProt P24941+P20248+P78396); test: Inhibition of Cyclin-dependent kinase 2-cyclin A at 1 uM; assay type: protein-complex assay; parameters: scale not given: the % may be the effect or the level left; summary of the method: as §1
[8] = target: RAF proto-oncogene serine/threonine-protein kinase (Homo sapiens) (UniProt P04049); test: Inhibition of RAF proto-oncogene serine/threonine-protein kinase at 1 uM; parameters: scale not given: the % may be the effect or the level left; summary of the method: as §1
Chain of RAF proto-oncogene serine/threonine-protein kinase (Homo sapiens) (P04049 whole entry): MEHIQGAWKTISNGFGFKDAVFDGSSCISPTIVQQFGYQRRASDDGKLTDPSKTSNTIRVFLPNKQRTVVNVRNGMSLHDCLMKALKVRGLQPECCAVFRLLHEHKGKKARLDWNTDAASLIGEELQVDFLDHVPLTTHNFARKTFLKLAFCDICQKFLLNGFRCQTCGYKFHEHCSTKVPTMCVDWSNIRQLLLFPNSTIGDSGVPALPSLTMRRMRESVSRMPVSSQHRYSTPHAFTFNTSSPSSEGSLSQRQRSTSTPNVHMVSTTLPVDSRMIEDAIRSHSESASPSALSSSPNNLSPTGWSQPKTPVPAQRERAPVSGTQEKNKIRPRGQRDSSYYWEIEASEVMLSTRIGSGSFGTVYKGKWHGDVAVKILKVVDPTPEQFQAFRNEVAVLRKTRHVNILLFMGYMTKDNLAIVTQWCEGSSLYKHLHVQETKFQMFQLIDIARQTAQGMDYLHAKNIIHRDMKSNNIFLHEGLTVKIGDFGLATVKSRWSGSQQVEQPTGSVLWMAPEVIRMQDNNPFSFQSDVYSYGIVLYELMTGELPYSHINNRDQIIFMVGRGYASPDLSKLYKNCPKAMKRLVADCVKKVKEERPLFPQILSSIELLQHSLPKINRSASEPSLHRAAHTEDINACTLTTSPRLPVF

[9] = target: Mitogen-activated protein kinase 10 (Homo sapiens) (UniProt P53779); test: Inhibition of c-Jun N-terminal kinase 3 at 1 uM; parameters: scale not given: the % may be the effect or the level left; summary of the method: as §1
Chain of Mitogen-activated protein kinase 10 (Homo sapiens) (P53779 whole entry): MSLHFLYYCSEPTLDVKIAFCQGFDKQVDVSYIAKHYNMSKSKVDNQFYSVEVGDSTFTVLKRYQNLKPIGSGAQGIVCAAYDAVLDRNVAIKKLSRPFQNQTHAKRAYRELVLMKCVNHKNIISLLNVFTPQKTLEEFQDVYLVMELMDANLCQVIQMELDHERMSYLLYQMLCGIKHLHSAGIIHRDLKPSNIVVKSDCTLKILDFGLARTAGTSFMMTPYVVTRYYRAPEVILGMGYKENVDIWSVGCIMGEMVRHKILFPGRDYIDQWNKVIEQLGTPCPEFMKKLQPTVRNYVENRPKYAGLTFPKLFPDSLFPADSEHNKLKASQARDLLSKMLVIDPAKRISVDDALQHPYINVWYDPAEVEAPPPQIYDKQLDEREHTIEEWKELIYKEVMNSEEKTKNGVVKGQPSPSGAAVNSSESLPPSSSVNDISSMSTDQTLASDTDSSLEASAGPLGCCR

[10] = target: Mitogen-activated protein kinase 1 (Homo sapiens) (UniProt P28482); test: Inhibition of ERK2/MAPK2 kinase at 1 uM; parameters: scale not given: the % may be the effect or the level left; summary of the method: as §1
Chain of Mitogen-activated protein kinase 1 (Homo sapiens) (P28482 whole entry): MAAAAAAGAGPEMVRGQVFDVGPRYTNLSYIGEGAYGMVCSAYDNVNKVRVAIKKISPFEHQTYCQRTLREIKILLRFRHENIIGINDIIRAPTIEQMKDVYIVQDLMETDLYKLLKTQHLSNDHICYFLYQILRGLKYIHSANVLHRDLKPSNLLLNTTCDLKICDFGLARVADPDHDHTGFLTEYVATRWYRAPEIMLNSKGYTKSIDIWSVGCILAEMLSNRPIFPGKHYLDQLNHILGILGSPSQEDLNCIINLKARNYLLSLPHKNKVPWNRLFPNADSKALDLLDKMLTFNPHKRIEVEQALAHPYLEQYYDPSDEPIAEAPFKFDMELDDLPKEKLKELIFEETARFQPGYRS

[11] = target: T1, Dual specificity mitogen-activated protein kinase kinase 4 (Homo sapiens) (UniProt P45985); test: Inhibition of MKK4/SKK1 kinase at 1 uM; parameters: scale not given: the % may be the effect or the level left; summary of the method: as §1
T1 sequence (whole entry): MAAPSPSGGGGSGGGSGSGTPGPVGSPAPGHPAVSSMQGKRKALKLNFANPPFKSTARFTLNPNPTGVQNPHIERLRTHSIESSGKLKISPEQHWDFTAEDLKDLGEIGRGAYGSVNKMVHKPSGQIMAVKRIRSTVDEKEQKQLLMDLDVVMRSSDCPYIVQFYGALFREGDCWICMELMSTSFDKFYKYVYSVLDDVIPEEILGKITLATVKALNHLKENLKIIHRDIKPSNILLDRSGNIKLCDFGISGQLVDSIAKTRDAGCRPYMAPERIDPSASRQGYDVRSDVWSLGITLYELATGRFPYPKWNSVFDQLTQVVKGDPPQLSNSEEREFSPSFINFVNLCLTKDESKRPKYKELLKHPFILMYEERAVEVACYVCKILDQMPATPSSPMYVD

[12] = target: Mitogen-activated protein kinase 9 (Homo sapiens) (UniProt P45984); test: Inhibition of c-Jun N-terminal kinase 2-alpha 2 at 1 uM; parameters: scale not given: the % may be the effect or the level left; summary of the method: as §1
Chain of Mitogen-activated protein kinase 9 (Homo sapiens) (P45984 whole entry, looked up): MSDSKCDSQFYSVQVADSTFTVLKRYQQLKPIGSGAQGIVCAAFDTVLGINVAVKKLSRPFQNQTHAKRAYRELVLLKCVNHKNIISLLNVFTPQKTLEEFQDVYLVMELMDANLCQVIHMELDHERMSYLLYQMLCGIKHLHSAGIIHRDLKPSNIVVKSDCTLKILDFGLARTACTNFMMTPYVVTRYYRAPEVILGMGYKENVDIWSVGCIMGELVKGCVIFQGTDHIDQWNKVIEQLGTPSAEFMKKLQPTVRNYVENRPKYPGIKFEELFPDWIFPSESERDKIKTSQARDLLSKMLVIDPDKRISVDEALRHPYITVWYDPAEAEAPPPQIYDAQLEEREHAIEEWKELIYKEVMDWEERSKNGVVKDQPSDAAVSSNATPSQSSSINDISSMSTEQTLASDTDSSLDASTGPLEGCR

[13] = target: Tyrosine-protein kinase Lck (Homo sapiens) (UniProt P06239); test: Inhibition of p56 Lck tyrosine kinase at 1 uM; parameters: scale not given: the % may be the effect or the level left; summary of the method: as §1
Chain of Tyrosine-protein kinase Lck (Homo sapiens) (P06239 2-509 limits assumed): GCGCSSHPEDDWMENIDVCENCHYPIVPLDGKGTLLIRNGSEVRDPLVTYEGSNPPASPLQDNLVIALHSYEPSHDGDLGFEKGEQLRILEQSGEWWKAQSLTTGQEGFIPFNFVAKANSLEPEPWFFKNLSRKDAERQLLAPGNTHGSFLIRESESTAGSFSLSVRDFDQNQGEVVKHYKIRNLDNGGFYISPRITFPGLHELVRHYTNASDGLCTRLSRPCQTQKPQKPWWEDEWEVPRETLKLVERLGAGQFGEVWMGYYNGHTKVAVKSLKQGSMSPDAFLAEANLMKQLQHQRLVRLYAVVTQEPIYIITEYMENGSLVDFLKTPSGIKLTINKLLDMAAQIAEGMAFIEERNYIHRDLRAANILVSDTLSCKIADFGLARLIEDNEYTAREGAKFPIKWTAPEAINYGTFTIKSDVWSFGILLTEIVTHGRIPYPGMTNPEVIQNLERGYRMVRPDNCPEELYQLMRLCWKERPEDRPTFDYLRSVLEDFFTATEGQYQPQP

[14] = target: MAP kinase-activated protein kinase 2 (Homo sapiens) (UniProt P49137); test: Inhibition of MAPKAP-K2 kinase at 1 uM; parameters: scale not given: the % may be the effect or the level left; summary of the method: as §1
Chain of MAP kinase-activated protein kinase 2 (Homo sapiens) (P49137 whole entry, looked up): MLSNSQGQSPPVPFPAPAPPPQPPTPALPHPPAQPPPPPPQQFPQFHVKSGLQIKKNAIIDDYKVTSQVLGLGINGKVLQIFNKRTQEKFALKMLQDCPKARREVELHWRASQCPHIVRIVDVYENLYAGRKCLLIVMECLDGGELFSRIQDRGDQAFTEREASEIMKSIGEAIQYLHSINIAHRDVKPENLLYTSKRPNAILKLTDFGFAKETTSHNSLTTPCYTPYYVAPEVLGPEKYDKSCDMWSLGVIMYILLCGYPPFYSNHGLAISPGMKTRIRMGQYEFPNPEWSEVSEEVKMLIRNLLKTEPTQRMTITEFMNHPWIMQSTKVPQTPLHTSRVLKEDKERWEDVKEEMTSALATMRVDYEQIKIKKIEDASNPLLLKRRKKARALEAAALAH

MAP kinase p38 = MAP kinase p38 (Homo sapiens, UniProt O15264+Q15759+Q16539+P53778); test: Inhibition of human Mitogen-activated protein kinase p38; assay type: protein assay
[15] = target: Mitogen-activated protein kinase 3 (Homo sapiens) (UniProt P27361); test: Inhibition of Mitogen-activated protein kinase 3 at 1 uM; parameters: scale not given: the % may be the effect or the level left; summary of the method: as §1
Chain of Mitogen-activated protein kinase 3 (Homo sapiens) (P27361 whole entry): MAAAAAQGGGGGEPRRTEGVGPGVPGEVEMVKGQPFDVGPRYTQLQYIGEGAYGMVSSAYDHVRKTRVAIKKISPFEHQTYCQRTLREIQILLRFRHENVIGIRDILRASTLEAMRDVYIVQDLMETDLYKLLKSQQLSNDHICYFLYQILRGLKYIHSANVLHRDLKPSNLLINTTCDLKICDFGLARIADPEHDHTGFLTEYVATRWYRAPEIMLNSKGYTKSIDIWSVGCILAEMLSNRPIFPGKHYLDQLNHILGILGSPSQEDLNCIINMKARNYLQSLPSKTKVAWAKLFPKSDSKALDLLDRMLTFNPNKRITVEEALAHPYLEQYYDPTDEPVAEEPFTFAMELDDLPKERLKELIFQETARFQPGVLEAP

[16] = target: Cyclin-dependent kinase 1/cyclin B (Homo sapiens) (UniProt P06493+P14635+Q8WWL7+O95067); test: Inhibition of Cyclin-dependent kinase 1-cyclin B at 1 uM; assay type: protein-complex assay; parameters: scale not given: the % may be the effect or the level left; summary of the method: as §1
[17] = target: Dual specificity mitogen-activated protein kinase kinase 1 (MEK1, MAP2K1) (Homo sapiens) (UniProt Q02750); test: Inhibition of Dual specificity mitogen activated protein kinase kinase 1 at 1 uM; parameters: scale not given: the % may be the effect or the level left
Chain of Dual specificity mitogen-activated protein kinase kinase 1 (MEK1, MAP2K1) (Homo sapiens) (Q02750 whole entry, looked up): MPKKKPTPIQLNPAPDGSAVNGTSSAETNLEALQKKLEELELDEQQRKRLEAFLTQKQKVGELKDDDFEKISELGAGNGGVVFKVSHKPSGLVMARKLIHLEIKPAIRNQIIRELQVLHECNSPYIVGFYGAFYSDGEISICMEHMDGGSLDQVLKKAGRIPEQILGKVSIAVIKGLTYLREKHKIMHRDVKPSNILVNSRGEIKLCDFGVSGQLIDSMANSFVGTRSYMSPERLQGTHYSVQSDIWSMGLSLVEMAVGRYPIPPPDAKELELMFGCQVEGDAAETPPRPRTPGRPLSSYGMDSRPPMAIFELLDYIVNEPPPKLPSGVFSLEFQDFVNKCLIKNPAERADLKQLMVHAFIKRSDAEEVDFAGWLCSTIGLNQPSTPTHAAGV

[18] = target: Mitogen-activated protein kinase 3 (Homo sapiens) (UniProt P27361); test: Inhibition of Mitogen-activated protein kinase 3 kinase at 1 uM; parameters: scale not given: the % may be the effect or the level left; summary of the method: as §1
[19] = Inhibition of MAPK1/IKKB kinase at 1 uM; parameters: scale not given: the % may be the effect or the level left
Summary of the method: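 Kinase panel, tested at 1 µM compound with ATP at its K_m, in triplicate. Activity is expressed as a percentage of that in control incubations.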

Compound | bioavailability [1] [%] | solubility [2] [µg/mL] | metabolised at 4 h [3] [%] | Activity [4] [%] | Activity [5] [%] | Activity [6] [%] | Activity [7] [%] | Activity [8] [%] | Activity [9] [%] | Activity [10] [%] | Activity [11] [%] | Activity [12] [%] | Activity [13] [%] | Activity [14] [%] | IC50 (MAP kinase p38) [nM] | Activity [15] [%] | Activity [16] [%] | Activity [17] [%] | Activity [18] [%] | Activity [19] [%]
O=c1c(-c2ccc(F)cc2)c(-c2ccnc(NCc3ccccc3)n2)n2n1CCC2 | 18 | 100 (≈ 249 µM) | 46 |  |  |  |  |  |  |  |  |  |  |  |  |  |  |  |  | 
C[C@H](Nc1nccc(-c2c(-c3ccc(F)cc3)c(=O)n3n2CCC3)n1)C(C)(C)O | 25 | 1850 (≈ 4650 µM) | 29 | 99 | 119 | 105 | 101 | 91 | 36 | 108 | 117 | 73 | 141 | 112 | 54 |  | 99 | 95 | 9 | 111
COC[C@H](C)Nc1nccc(-c2c(-c3ccc(F)cc3)c(=O)n3n2CCC3)n1 | 63 | 840 (≈ 2190 µM) | < 5 | 72 | 89 | 65 | 108 | 55 | 5 | 98 | 90 | 8 |  | 113 | 27 |  | 96 | 102 | 96 | 

Second part, the molecule after the results:

bioavailability [1] [%] | solubility [2] [µg/mL] | metabolised at 4 h [3] [%] | Activity [4] [%] | Activity [5] [%] | Activity [6] [%] | Activity [7] [%] | Activity [8] [%] | Activity [9] [%] | Activity [10] [%] | Activity [11] [%] | Activity [12] [%] | Activity [13] [%] | Activity [14] [%] | IC50 (MAP kinase p38) [nM] | Activity [15] [%] | Activity [16] [%] | Activity [17] [%] | Activity [18] [%] | Activity [19] [%] | Compound
10 | 460 (≈ 1250 µM) | 60 |  |  |  |  |  |  |  |  |  |  |  |  |  |  |  |  |  | CC[C@H](C)Nc1nccc(-c2c(-c3ccc(F)cc3)c(=O)n3n2CCC3)n1
29 | 200 (≈ 481 µM) | 50 | 101 | 98 | 52 | 117 | 61 | 4 | 80 | 166 | 8 | 161 | 91 | 8 | 82 | 95 | 99 |  |  | C[C@H](Nc1nccc(-c2c(-c3ccc(F)cc3)c(=O)n3n2CCC3)n1)c1ccccc1
